According to ChEMBL document CHEMBL2010649, “Metacridamides A and B, macrocycles from conidia of the entomopathogenic fungus Metarhizium acridum” (J Nat Prod, 2012):
Activity calls are given as the source filed them. No cut-off for these calls is given here.

Legend:
[1] = Cytotoxicity against human HepG2/C3A cells after 72 hrs by XTT assay; format: functional, cell-based
In short: (§1)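 Cell viability measured by XTT cell proliferation kit (XTT Cell Proliferation Kit II) on Caco-2, MCF-7 and HepG2/C3A lines; IC50 values derived.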

[2] = tested on: Colletotrichum acutatum; test: Antimicrobial activity against Colletotrichum acutatum at 100 ug/disk measured every 24 hrs for 4 days by disk diffusion assay; format: functional, organism-based
In short: (§2)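 Fungi grown on potato dextrose agar. Plates spread with 0.6 mL conidial suspension (ca. 1×10^6 conidia/mL H₂O) and dried 1 h. Sample applied in 10 μL MeOH to 7-mm paper disks, air-dried 1 h, placed on plates. Zones of inhibition read every 24 h for 4 days. Filipin 10 μg/disk positive control; MeOH 10 μL/disk negative control.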

[3] = tested on: Botrytis cinerea; test: Antimicrobial activity against Botrytis cinerea at 100 ug/disk measured every 24 hrs for 4 days by disk diffusion assay; format: functional, organism-based; in short: as §2
[4] = tested on: Escherichia coli; test: Antimicrobial activity against Escherichia coli at 100 ug/disk measured every 24 hrs for 4 days by disk diffusion assay; format: functional, organism-based
In short: (§3)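 Bacteria grown on nutrient agar. Plates spread with 0.6 mL of a 24 h nutrient-broth culture and dried 1 h. Sample applied in 10 μL MeOH to 7-mm paper disks, air-dried 1 h, placed on plates. Zones of inhibition read every 24 h for 4 days. Tetracycline 10 μg/disk positive control; MeOH 10 μL/disk negative control.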

[5] = tested on: Bacillus cereus; test: Antimicrobial activity against Bacillus cereus at 100 ug/disk measured every 24 hrs for 4 days by disk diffusion assay; format: functional, organism-based; in short: as §3
[6] = tested on: Caco-2; test: Cytotoxicity against human Caco2 cells after 72 hrs by XTT assay; format: functional, cell-based; conditions: Caco-2, 72 h; in short: as §1
[7] = tested on: Drosophila melanogaster; test: Insecticidal activity against Drosophila melanogaster at 100 ug; format: functional, organism-based
[8] = tested on: Beauveria bassiana; test: Antimicrobial activity against Beauveria bassiana ARSF 8354 at 100 ug/disk measured every 24 hrs for 4 days by disk diffusion assay; format: functional; in short: as §2
[9] = tested on: MCF7; test: Cytotoxicity against human MCF7 cells after 72 hrs by XTT assay; format: functional, cell-based; conditions: MCF7, 72 h; in short: as §1
[10] = tested on: Aedes aegypti; test: Insecticidal activity against Aedes aegypti larvae at 100 ug/ml; format: functional, organism-based
[11] = tested on: MCF7; test: Cytotoxicity against human MCF7 cells at 100 uM after 72 hrs by XTT assay; format: functional, cell-based
[12] = tested on: Caco-2; test: Cytotoxicity against human Caco2 cells at 100 uM after 72 hrs by XTT assay; format: functional, cell-based

Compound | IC50 [1] | inhibition zone (IZ) [2] | inhibition zone (IZ) [3] | inhibition zone (IZ) [4] | inhibition zone (IZ) [5] | IC50 [6] | Activity [7] | inhibition zone (IZ) [8] | IC50 [9] | Activity [10] | Activity [11] | Activity [12]
CC[C@H](C)C[C@H](C)[C@H]1OC(=O)[C@H](Cc2ccccc2)NC(=O)/C(C)=C/[C@H](C)[C@@H](O)/C(C)=C/[C@H](C)[C@H](OC(C)=O)/C(C)=C/[C@@H]1C [METACRIDAMIDE A] | 10.8 µM | inactive | inactive | inactive | inactive | 6.2 µM | inactive | inactive | 11 µM | inactive | – | –
CC[C@H](C)C[C@H](C)[C@H]1OC(=O)[C@H](Cc2ccccc2)NC(=O)/C(C)=C/[C@H](C)[C@@H](O)/C(C)=C/[C@H](C)[C@H](O)/C(C)=C\[C@@H]1C [METACRIDAMIDE B] | 18.2 µM | – | – | – | – | – | – | – | – | – | inactive | inactive
